Results taken from paper PMC3295204 (Journal of Medicinal Chemistry, 2012).

Assays:
PC-3 cells = test: Cell viability; assay type: cell-based, human; conditions: PC-3, 50 μM, 24 h
[1] = target: T1, progesterone receptor (PR) (Homo sapiens, UniProt P06401); test: TR-FRET SRC1-4 coactivator displacement from progesterone-PR complex; assay type: biochemical; conditions: AR vs PR
T1 sequence (P06401 679-933 limits assumed): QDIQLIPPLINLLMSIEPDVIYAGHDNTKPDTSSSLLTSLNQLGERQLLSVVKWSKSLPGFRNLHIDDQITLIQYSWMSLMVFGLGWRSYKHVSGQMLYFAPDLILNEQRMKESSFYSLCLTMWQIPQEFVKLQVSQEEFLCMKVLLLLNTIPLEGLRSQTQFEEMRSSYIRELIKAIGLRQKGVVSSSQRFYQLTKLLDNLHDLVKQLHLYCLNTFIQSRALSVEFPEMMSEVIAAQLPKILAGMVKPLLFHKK
Outline: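 TR-FRET coactivator-recruitment assay with LBD and Tb anti-GST antibody. Agonist was set at its EC80 from a prior agonist-mode run: DHT for AR-LBD (test compound 100 μM–45 nM), progesterone for PR (100–1 μM). Buffer had 1% DMSO, 5 mM DTT and 0.01% Triton X-100; incubation was 2–4 h at RT in the dark. […] Two experiments in triplicate.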

Cell viability [2] = assay type: cell-based; conditions: human, LNCaP cells (androgen-dependent prostate cancer cell line)
Cell viability [3] = assay type: cell-based, human; conditions: human, PC-3 cells (androgen-independent prostate cancer cell line)
Cell viability [4] = assay type: cell-based; conditions: human, PWR-1E cells (normal prostatic epithelia cell line)
[5] = test system: PSA secretion (AR signaling) in LNCaP cells; test: Secreted PSA ELISA in LNCaP cells; assay type: cell-based, human
Outline: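 Media were renewed every second day, and supernatants collected at day 5 for human PSA sandwich ELISA: sample 2 h at RT, HRP-conjugate antibody 2 h at RT, TMB 30 min, then 2 N H2SO4 stop. OD 450 minus 540 nm was interpolated from a standard curve. Two experiments, SEM n = 4.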

LNCaP cells = test: Hormone-dependent cell proliferation in androgen-deprived LNCaP cells; assay type: cell-based, human
Outline: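 LNCaP cells were androgen-deprived for 48 h in phenol red-free RPMI with 10% charcoal-stripped FBS. They were seeded at 2 × 10^4 cells/mL in triplicate and treated with test compound ± 0.1 nM DHT (0.1% DMSO final), with a vehicle control. Media and treatments were renewed every second day after two PBS washes. Proliferation was read by AlamarBlue at 5 days. Two independent experiments, SEM n = 6.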

Row | binding selectivity for AR over PR [1] | SMILES | cell viability (PC-3 cells) | viability at 24 h, 50 µM (Cell viability [2]) [%] | viability at 24 h, 50 µM (Cell viability [3]) [%] | viability at 24 h, 50 µM (Cell viability [4]) [%] | effect on CPA partial agonist activity (secreted PSA) ([5]; 10 μM, androgen-deprived LNCaP) | effect on DHT-induced PSA secretion ([5]; LNCaP, ELISA) | agonist activity (PSA without hormone stimulation) ([5]; androgen-deprived LNCaP, tested concentrations) | tolerability in LNCaP cells (LNCaP cells; 5 days of treatment at 10 and 20 μM) | effect on DHT-treated cell count (LNCaP cells; 5 days, 10 and 20 μM, 0.1 nM DHT)
1 | – | CC(=O)O[C@]1(C(C)=O)CC[C@H]2[C@@H]3C=C(Cl)C4=CC(=O)[C@@H]5C[C@@H]5[C@]4(C)[C@H]3CC[C@@]21C [CPA, cyproterone acetate, reference compound] | minor effect | – | – | – | – | – | – | – | –
2 | approximately 2 fold | O=C(N/N=C/c1cc(Br)ccc1O)c1cc2ccccc2cc1O [Compound 4] | – | 50 to 60 | 50 to 60 | 50 to 60 | – | – | – | – | –
3 | comparable affinity | COc1cc(/C=N/NC(=O)c2cc3c(ccc4ccccc43)o2)cc(OC)c1O [Compound 5] | – | – | – | – | antagonize CPA partial agonist activity | reduce DHT-induced PSA secretion in a dose–response fashion | no detectable agonist or partial agonist activity | well-tolerated | specific reduction in DHT-treated cell count
